IC50 data for 3 compounds are collected here from BindingDB's records for doi:10.1021/jm960245f (University of Maryland, 1996).

Assay [1] concerns the target T1, Steroid 17-alpha-hydroxylase/17,20 lyase (Homo sapiens, UniProt P05093).
T1 sequence (P05093 whole entry): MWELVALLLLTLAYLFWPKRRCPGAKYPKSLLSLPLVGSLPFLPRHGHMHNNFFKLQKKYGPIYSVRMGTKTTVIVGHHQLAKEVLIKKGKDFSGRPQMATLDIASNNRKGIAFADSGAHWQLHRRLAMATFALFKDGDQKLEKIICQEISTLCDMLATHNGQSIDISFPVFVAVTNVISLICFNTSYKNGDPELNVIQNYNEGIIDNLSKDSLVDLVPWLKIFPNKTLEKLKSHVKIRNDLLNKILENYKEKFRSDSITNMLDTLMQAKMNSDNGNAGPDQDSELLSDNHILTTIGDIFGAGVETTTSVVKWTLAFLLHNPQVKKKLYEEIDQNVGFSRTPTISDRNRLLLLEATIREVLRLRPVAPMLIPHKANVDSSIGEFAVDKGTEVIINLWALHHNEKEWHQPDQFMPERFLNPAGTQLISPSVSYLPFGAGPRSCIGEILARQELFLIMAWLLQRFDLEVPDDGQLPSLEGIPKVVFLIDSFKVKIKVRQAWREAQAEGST
Nature of the assay: Inhibition of human testicular steroid 17-alpha-hydroxylase. Summed up: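 Human testicular microsomes (orchidectomy tissue from untreated prostatic cancer patients, ca. 90 μg protein) incubated with [7-³H]pregnenolone (400 nM) plus NADPH-generating system in pH 7.4 phosphate buffer under oxygen, 5 min, 34 °C, with four to five inhibitor concentrations. Reverse-phase HPLC with radioactivity counting; activity = conversion to 17α-hydroxypregnenolone plus DHEA. Duplicates, repeated at least once; IC50 by nonlinear regression.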

Assay [2] has as its target T1, Steroid 17-alpha-hydroxylase/17,20 lyase. Briefly: Inhibition of human testicular 17-alpha-hydroxylase. Summed up: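 Human testicular microsomes (ca. 90 μg protein; from orchidectomy patients, stored at –70 °C, diluted in 0.1 M phosphate buffer) incubated with [7-3H]pregnenolone (400 nM) plus NADPH-generating system in phosphate buffer pH 7.4 under oxygen, 5 min, 34 °C, at four to five inhibitor concentrations. Reverse-phase HPLC with radioactivity counting; activity = conversion to 17α-hydroxypregnenolone plus DHEA. IC50 by nonlinear regression; duplicates, repeated at least once.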

The IC50 is the midpoint of a concentration-inhibition curve. Higher therefore signals a need for much substance.

Structures are written as SMILES.

The compound `CC(N=O)C1CCC2C3CC=C4C[C@@H](O)CC[C@]4(C)C3CC[C@]12C` (stereo partly drawn) [1-((3S,10R,13S)-3-Hydroxy-10,13-dimethyl-2,3,4,7,8,9,10,11,12,13,14,15,16,17-tetradecahydro-1H-cyclopenta[a]phenanthren-17-yl)-ethanone oxime] had an IC50 in assay [1] of 0.53 µM.

Turning to `C[C@@H](CN=O)[C@H]1CC[C@H]2[C@@H]3CCC4=CC(=O)CC[C@]4(C)[C@H]3CC[C@]12C`, the midpoint of inhibition in assay [2], the IC50, lay at 5.98 µM.

In assay [2], `CC(N=N)[C@H]1CC[C@H]2[C@@H]3CC=C4C[C@@H](O)CC[C@]4(C)[C@H]3CC[C@]12C` (stereo partly drawn) returned an IC50 of 9.98 µM.
